According to ChEMBL document CHEMBL1212735, “Metronidazole resistance in Prevotella spp. and description of a new nim gene in Prevotella baroniae” (2010):
Converted amounts (≈) assume the structure as drawn.

Key:
Type in all cases: functional
Prevotella nanceiensis [1] = test: Antimicrobial activity against Prevotella nanceiensis LBN 410 deficient in nimI gene assessed as inhibition of growth after several passages on plates containing increasing concentration of compound by agar dilution method; details: Hoylesella nanceiensis
Outline: (§1)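 Induction of metronidazole resistance: bacterial suspensions inoculated onto brucella blood agar (5% sheep blood, hemin, vitamin K1) containing metronidazole at increasing concentrations, grown anaerobically at 37°C. Colonies growing at the highest concentration were retested for MIC by CLSI agar dilution on the same agar. Duplicate experiments.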

Prevotella bivia [2] = test: Antimicrobial activity against Prevotella bivia LBN 339 deficient in nim gene assessed as inhibition of growth at 48 hrs by agar dilution method; details: LBN 339, 48 h
Outline: (§2)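 Metronidazole MIC by agar dilution (CLSI M11-A7) on brucella agar with 5% sheep blood, hemin and vitamin K1. Plates were read after 48 h at 35°C under anaerobic conditions. Susceptible was MIC ≤ 4 μg/ml and resistant MIC ≥ 8 μg/ml (EUCAST). B. fragilis ATCC 25285T and B. thetaiotaomicron ATCC 29741 were run as controls. Duplicate assays.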

Prevotella nanceiensis [3] = test: Antimicrobial activity against Prevotella nanceiensis LBN 293b deficient in nimI gene assessed as inhibition of growth after three consecutive subcultures on compound free medium by agar dilution method; details: Hoylesella nanceiensis
Outline: (§3)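 Stability of induced resistance: metronidazole-selected isolates were subcultured three consecutive times on drug-free brucella blood agar (5% sheep blood, hemin, vitamin K1) under anaerobic conditions, then MIC was redetermined by CLSI agar dilution. Resistance was called stable if the MIC held within ±1 dilution. Duplicate experiments.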

Prevotella baroniae [4] = test: Antimicrobial activity against Prevotella baroniae LBP 19 expressing nim gene assessed as inhibition of growth at 48 hrs by agar dilution method; details: Segatella baroniae, LBP 19, 48 h; outline: as §2
Prevotella bivia [5] = test: Antimicrobial activity against slow growing colonies of Prevotella bivia LBP 69 deficient in nim gene assessed as inhibition of growth at 48 hrs by agar dilution method; details: LBP 69, 48 h
Outline: (§4)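 Metronidazole MIC by agar dilution per CLSI M11-A7 on brucella agar with 5% sheep blood, hemin and vitamin K1. Plates incubated anaerobically at 35°C and read at 48 h, with a second reading after a further 72 h. B. fragilis ATCC 25285T and B. thetaiotaomicron ATCC 29741 served as controls. Done in duplicate; EUCAST breakpoints applied (S ≤4, R ≥8 μg/ml).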

Prevotella bivia [6] = test: Antimicrobial activity against Prevotella bivia LBP 69 deficient in nim gene assessed as inhibition of growth at 48 hrs by agar dilution method; details: LBP 69, 48 h; outline: as §2
Prevotella bivia [7] = test: Antimicrobial activity against slow growing colonies of Prevotella bivia LBN 350 deficient in nim gene assessed as inhibition of growth at 48 hrs by agar dilution method; details: LBN 350, 48 h
Outline: (§5)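 Slowly growing colonies inside the Etest inhibition zone, seen after prolonged incubation (an additional 72 h after the 48 h reading), were subcultured without antibiotic. They were then retested for metronidazole MIC by agar dilution on supplemented brucella blood agar under anaerobic conditions.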

Prevotella bivia [8] = test: Antimicrobial activity against Prevotella bivia LBN 332 deficient in nim gene assessed as inhibition of growth at 48 hrs by agar dilution method; details: LBN 332, 48 h; outline: as §2
Prevotella bivia [9] = test: Antimicrobial activity against slow growing colonies of Prevotella bivia LBP 38 deficient in nim gene assessed as inhibition of growth at 48 hrs by agar dilution method; details: LBP 38, 48 h; outline: as §4
Prevotella bivia [10] = test: Antimicrobial activity against slow growing colonies of Prevotella bivia LBP 4 deficient in nim gene assessed as inhibition of growth at 48 hrs by agar dilution method; details: LBP 4, 48 h; outline: as §4
Prevotella baroniae [11] = test: Antimicrobial activity against Prevotella baroniae LBP19 expressing nimI gene assessed as inhibition of growth after three consecutive subcultures on compound free medium by agar dilution method; details: Segatella baroniae; outline: as §3
Prevotella baroniae [12] = test: Antimicrobial activity against Prevotella baroniae LBN 430 expressing nim gene assessed as inhibition of growth at 48 hrs by agar dilution method; details: Segatella baroniae, LBN 430, 48 h; outline: as §2
Prevotella bivia [13] = test: Antimicrobial activity against Prevotella bivia LBN 331 deficient in nim gene assessed as inhibition of growth at 48 hrs by agar dilution method; details: LBN 331, 48 h; outline: as §2
Prevotella baroniae [14] = test: Antimicrobial activity against Prevotella baroniae LBP 9 expressing nim gene assessed as inhibition of growth at 48 hrs by agar dilution method; details: Segatella baroniae, LBP 9, 48 h; outline: as §2
Prevotella baroniae [15] = test: Antimicrobial activity against Prevotella baroniae LBN 427 expressing nimI gene assessed as inhibition of growth after three consecutive subcultures on compound free medium by agar dilution method; details: Segatella baroniae; outline: as §3
Prevotella bivia [16] = test: Antimicrobial activity against Prevotella bivia LBN 467 deficient in nim gene assessed as inhibition of growth at 48 hrs by agar dilution method; details: LBN 467, 48 h; outline: as §2
Prevotella bivia [17] = test: Antimicrobial activity against slow growing colonies of Prevotella bivia LBN 365 deficient in nim gene assessed as inhibition of growth at 48 hrs by agar dilution method; details: LBN 365, 48 h; outline: as §4
Prevotella baroniae [18] = test: Antimicrobial activity against Prevotella baroniae DSM 16972T expressing nimI gene assessed as inhibition of growth after three consecutive subcultures on compound free medium by agar dilution method; details: Segatella baroniae; outline: as §3
Prevotella bivia [19] = test: Antimicrobial activity against Prevotella bivia LBN 371 deficient in nimI gene assessed as inhibition of growth after three consecutive subcultures on compound free medium by agar dilution method
Outline: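 Resistance induction: bacterial suspensions were plated on supplemented brucella blood agar with rising metronidazole concentrations. Colonies from the highest concentration were tested by agar dilution. MIC was then redetermined after three consecutive subcultures on drug-free agar. Resistance counted as stable if the MIC held within ±1 dilution. Anaerobic growth at 37°C. Duplicate experiments.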

Prevotella bivia [20] = test: Antimicrobial activity against slow growing colonies of Prevotella bivia LBN 339 deficient in nim gene assessed as inhibition of growth at 48 hrs by agar dilution method; details: LBN 339, 48 h; outline: as §5
Prevotella bivia [21] = test: Antimicrobial activity against slow growing colonies of Prevotella bivia LBN 445 deficient in nim gene assessed as inhibition of growth at 48 hrs by agar dilution method; details: LBN 445, 48 h; outline: as §4
Prevotella bivia [22] = test: Antimicrobial activity against slow growing colonies of Prevotella bivia LBN 334 deficient in nim gene assessed as inhibition of growth at 48 hrs by agar dilution method; details: LBN 334, 48 h; outline: as §5
Prevotella baroniae [23] = test: Antimicrobial activity against Prevotella baroniae LBN 475 expressing nimI gene assessed as inhibition of growth after several passages on plates containing increasing concentration of compound by agar dilution method; details: Segatella baroniae; outline: as §1
Prevotella bivia [24] = test: Antimicrobial activity against slow growing colonies of Prevotella bivia LBN 336 deficient in nim gene assessed as inhibition of growth at 48 hrs by agar dilution method; details: LBN 336, 48 h; outline: as §5
Prevotella buccae = test: Antimicrobial activity against Prevotella buccae LBN 465 deficient in nimI gene assessed as inhibition of growth at 48 hrs by agar dilution method; details: Segatella buccae, LBN 465, 48 h
Outline: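 Agar dilution MIC on brucella agar with 5% sheep blood, hemin and vitamin K1, following CLSI M11-A7. Plates read after 48 h at 35°C under anaerobic conditions, with B. fragilis ATCC 25285T and B. thetaiotaomicron ATCC 29741 as controls. Assays in duplicate. Isolates kept at −80°C in brucella broth with 15% glycerol. Interpretation used EUCAST breakpoints (S ≤4, R ≥8 μg/ml).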

Structure (SMILES): Cc1ncc([N+](=O)[O-])n1CCO [METRONIDAZOLE]
- MIC (Prevotella nanceiensis [1]): 256 µg/mL (≈ 1500 µM)
- MIC (Prevotella bivia [2]): 2 µg/mL (≈ 11.7 µM)
- MIC (Prevotella nanceiensis [3]): 256 µg/mL (≈ 1500 µM)
- MIC (Prevotella baroniae [4]): 1 µg/mL (≈ 5.84 µM)
- MIC (Prevotella bivia [5]): 8 µg/mL (≈ 46.7 µM)
- MIC (Prevotella bivia [6]): 2 µg/mL (≈ 11.7 µM)
- MIC (Prevotella bivia [7]): 16 µg/mL (≈ 93.5 µM)
- MIC (Prevotella bivia [8]): 4 µg/mL (≈ 23.4 µM)
- MIC (Prevotella bivia [9]): 8 µg/mL (≈ 46.7 µM)
- MIC (Prevotella bivia [10]): 32 µg/mL (≈ 187 µM)
- MIC (Prevotella baroniae [11]): 128 µg/mL (≈ 748 µM)
- MIC (Prevotella baroniae [12]): 4 µg/mL (≈ 23.4 µM)
- MIC (Prevotella bivia [13]): 2 µg/mL (≈ 11.7 µM)
- MIC (Prevotella baroniae [14]): 2 µg/mL (≈ 11.7 µM)
- MIC (Prevotella baroniae [15]): 128 µg/mL (≈ 748 µM)
- MIC (Prevotella bivia [16]): 16 µg/mL (≈ 93.5 µM)
- MIC (Prevotella bivia [17]): 8 µg/mL (≈ 46.7 µM)
- MIC (Prevotella baroniae [18]): 16 µg/mL (≈ 93.5 µM)
- MIC (Prevotella bivia [19]): > 256 µg/mL
- MIC (Prevotella bivia [20]): 16 µg/mL (≈ 93.5 µM)
- MIC (Prevotella bivia [21]): 16 µg/mL (≈ 93.5 µM)
- MIC (Prevotella bivia [22]): 16 µg/mL (≈ 93.5 µM)
- MIC (Prevotella baroniae [23]): 256 µg/mL (≈ 1500 µM)
- MIC (Prevotella bivia [24]): 32 µg/mL (≈ 187 µM)
- MIC (Prevotella buccae): 0.5 µg/mL (≈ 2.92 µM)
